Assays:
Format in all cases: functional
CCRF-CEM = experiment: Cytotoxicity against human CCRF-CEM cells
Summary of the method: (§1)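 NCI 60-cell-line panel, five-dose response study. Effect is plotted against log10 drug concentration for each cell line. GI50 is the molar concentration giving a 50% reduction in net protein increase relative to control cells. LC50 is the concentration lethal to 50% of cells.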

HL-60 = experiment: Cytotoxicity against human HL60 cells; summary of the method: as §1
K562 = experiment: Cytotoxicity against human K562 cells; summary of the method: as §1
MOLT-4 = experiment: Cytotoxicity against human MOLT4 cells; summary of the method: as §1
[1] = Cytotoxicity against human […] cells; summary of the method: as §1
SR = experiment: Cytotoxicity against human SR cells; summary of the method: as §1
A549 = experiment: Cytotoxicity against human A549 cells; summary of the method: as §1
EKVX = experiment: Cytotoxicity against human EKVX cells; summary of the method: as §1
HOP-62 = experiment: Cytotoxicity against human HOP62 cells; summary of the method: as §1
NCI-H226 = experiment: Cytotoxicity against human NCI-H226 cells; summary of the method: as §1
NCI-H23 = experiment: Cytotoxicity against human NCI-H23 cells; summary of the method: as §1
NCI-H322M = experiment: Cytotoxicity against human NCI-H322M cells; summary of the method: as §1
NCI-H460 = experiment: Cytotoxicity against human NCI-H460 cells; summary of the method: as §1
NCI-H522 = experiment: Cytotoxicity against human NCI-H522 cells; summary of the method: as §1
COLO 205 = experiment: Cytotoxicity against human COLO205 cells
Summary of the method: (§2)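 NCI 60-cell-line panel, five-concentration dose-response. Cytotoxic effect was plotted against log10 drug concentration for each line. GI50 is the molar concentration giving a 50% reduction in net protein increase relative to control cells. LC50 is the concentration lethal to 50% of cells. Both were read from the curves.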

HCC 2998 = experiment: Cytotoxicity against human HCC2998 cells; summary of the method: as §1
HCT-116 = experiment: Cytotoxicity against human HCT116 cells; summary of the method: as §1
HCT-15 = experiment: Cytotoxicity against human HCT15 cells; summary of the method: as §1
HT-29 = experiment: Cytotoxicity against human HT-29 cells; summary of the method: as §2
KM12 = experiment: Cytotoxicity against human KM12 cells; summary of the method: as §1
SW-620 = experiment: Cytotoxicity against human SW620 cells
Summary of the method: (§3)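 NCI 60 human tumor cell line panel, five-dose dose-response study. Cytotoxic effect was plotted against log10 drug concentration for each cell line. GI50 is the molar concentration giving 50% reduction in net protein increase versus control cells. LC50 is the concentration lethal to 50% of cells.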

SF-539 = experiment: Cytotoxicity against human SF539 cells; summary of the method: as §1
SNB-19 = experiment: Cytotoxicity against human SNB19 cells; summary of the method: as §1
SNB-75 = experiment: Cytotoxicity against human SNB75 cells; summary of the method: as §1
U-251 = experiment: Cytotoxicity against human U251 cells; summary of the method: as §3
LOX IMVI = experiment: Cytotoxicity against human LOXIMVI cells; summary of the method: as §1
Malme-3M = experiment: Cytotoxicity against human MALME-3M cells; summary of the method: as §1
M14 = experiment: Cytotoxicity against human M14 cells; summary of the method: as §1
MDA-MB-435 = experiment: Cytotoxicity against human MDA-MB-435 cells; summary of the method: as §2
SK-MEL-2 = experiment: Cytotoxicity against human SK-MEL-2 cells; summary of the method: as §1
SK-MEL-28 = experiment: Cytotoxicity against human SK-MEL-28 cells; summary of the method: as §1
SK-MEL-5 = experiment: Cytotoxicity against human SK-MEL-5 cells; summary of the method: as §1
UACC-257 = experiment: Cytotoxicity against human UACC257 cells; summary of the method: as §3
IGROV-1 = experiment: Cytotoxicity against human IGROV1 cells; summary of the method: as §1
OVCAR-3 = experiment: Cytotoxicity against human OVCAR-3 cells; summary of the method: as §1
OVCAR-4 = experiment: Cytotoxicity against human OVCAR4 cells; summary of the method: as §1
OVCAR-5 = experiment: Cytotoxicity against human OVCAR5 cells; summary of the method: as §1
OVCAR-8 = experiment: Cytotoxicity against human OVCAR8 cells; summary of the method: as §1
NCI/ADR-RES = experiment: Cytotoxicity against human NCI/ADR-RES cells; summary of the method: as §1
SK-OV-3 = experiment: Cytotoxicity against human SKOV3 cells; summary of the method: as §1
786-0 = experiment: Cytotoxicity against human 786-0 cells; summary of the method: as §1
A498 = experiment: Cytotoxicity against human A498 cells; summary of the method: as §1
ACHN = experiment: Cytotoxicity against human ACHN cells; summary of the method: as §1
CAKI-1 = experiment: Cytotoxicity against human Caki1 cells; summary of the method: as §1
RXF 393 = experiment: Cytotoxicity against human RXF393 cells; summary of the method: as §1
SN12C = experiment: Cytotoxicity against human SN12C cells; summary of the method: as §1
TK-10 = experiment: Cytotoxicity against human TK10 cells; summary of the method: as §3
UO-31 = experiment: Cytotoxicity against human UO31 cells; summary of the method: as §3
PC-3 = experiment: Cytotoxicity against human PC3 cells; summary of the method: as §1
DU-145 = experiment: Cytotoxicity against human DU145 cells; summary of the method: as §1
MCF7 = experiment: Cytotoxicity against human MCF7 cells; summary of the method: as §1
MDA-MB-231 = experiment: Cytotoxicity against human MDA-MB-231 cells; summary of the method: as §1
[2] = Cytotoxicity against human Hs 578T cells; summary of the method: as §1
BT-549 = experiment: Cytotoxicity against human BT549 cells; summary of the method: as §1
T47D = experiment: Cytotoxicity against human T47D cells; summary of the method: as §3
MDA-MB-468 = experiment: Cytotoxicity against human MDA-MB-468 cells; summary of the method: as §1
HOP-92 = experiment: Cytotoxicity against human HOP92 cells; summary of the method: as §1
SF-268 = experiment: Cytotoxicity against human SF268 cells; summary of the method: as §1
SF-295 = experiment: Cytotoxicity against human SF295 cells; summary of the method: as §1
[3] = read-out: LC50 (the source's name)

## CN1C(N)=NC(=O)/C1=C/c1cn(Cc2ccccc2Br)c2ccccc12
CCRF-CEM
  GI50: 2.54 µM
CCRF-CEM; [3]
  CC50: 36.2 µM
HL-60
  GI50: 1.85 µM
  LC50: 21 µM
K562
  GI50: 2.45 µM
K562; [3]
  CC50: 77.4 µM
MOLT-4
  GI50: 4.57 µM
MOLT-4; [3]
  CC50: > 100 µM
[1]
  GI50: 1.19 µM
  LC50 (concentration lethal to 50% of cells): 65.9 µM
SR
  GI50: 1.96 µM
SR; [3]
  CC50: 72.7 µM
A549
  GI50: 28.7 µM
A549; [3]
  CC50: > 100 µM
EKVX
  GI50: 58.1 µM
EKVX; [3]
  CC50: > 100 µM
HOP-62
  GI50: 8.78 µM
HOP-62; [3]
  CC50: 51.2 µM
NCI-H226
  GI50: 1.37 µM
  LC50: 69.9 µM
NCI-H23
  GI50: 8.07 µM
  LC50 (concentration lethal to 50% of cells): 54.8 µM
NCI-H322M
  GI50: 11 µM
NCI-H322M; [3]
  CC50: > 100 µM
NCI-H460
  GI50: 3.95 µM
NCI-H460; [3]
  CC50: 56.8 µM
NCI-H522
  GI50: 5.38 µM
  LC50: > 100 µM
COLO 205
  GI50: 2.21 µM
COLO 205; [3]
  CC50: 12.3 µM
HCC 2998
  GI50: 6.95 µM
HCC 2998; [3]
  CC50: 47.2 µM
HCT-116
  GI50: 2.42 µM
HCT-116; [3]
  CC50: 30.9 µM
HCT-15
  GI50: 19.8 µM
HCT-15; [3]
  CC50: > 100 µM
HT-29
  GI50: 2.18 µM
HT-29; [3]
  CC50: 6.94 µM
KM12
  GI50: 5.71 µM
KM12; [3]
  CC50: 50.8 µM
SW-620
  GI50: 3.68 µM
SW-620; [3]
  CC50: 43.3 µM
SF-539
  GI50: 1.73 µM
SF-539; [3]
  CC50: 6.94 µM
SNB-19
  GI50: 4.5 µM
SNB-19; [3]
  CC50: 43.8 µM
SNB-75
  GI50: 1.58 µM
  LC50 (concentration lethal to 50% of cells): 18.6 µM
U-251
  GI50: 3.01 µM
U-251; [3]
  CC50: 66.2 µM
LOX IMVI
  GI50: 1.97 µM
  LC50: 9.37 µM
Malme-3M
  GI50: 3.3 µM
Malme-3M; [3]
  CC50: 73.8 µM
M14
  GI50: 4.46 µM
  LC50: 47.8 µM
MDA-MB-435
  GI50: 4.97 µM
MDA-MB-435; [3]
  CC50: 68.6 µM
SK-MEL-2
  GI50: 5.73 µM
SK-MEL-2; [3]
  CC50: > 100 µM
SK-MEL-28
  GI50: 4.14 µM
SK-MEL-28; [3]
  CC50: 38.4 µM
SK-MEL-5
  GI50: 3.38 µM
  LC50: 42.3 µM
UACC-257
  GI50: 12.9 µM
  LC50: 66.9 µM
IGROV-1
  GI50: 20 µM
IGROV-1; [3]
  CC50: > 100 µM
OVCAR-3
  GI50: 1.95 µM
OVCAR-3; [3]
  CC50: 7.35 µM
OVCAR-4
  GI50: 2.41 µM
OVCAR-4; [3]
  CC50: 25.2 µM
OVCAR-5
  GI50: 2.12 µM
OVCAR-5; [3]
  CC50: 29 µM
OVCAR-8
  GI50: 10.1 µM
OVCAR-8; [3]
  CC50: > 100 µM
NCI/ADR-RES
  GI50: > 100 µM
NCI/ADR-RES; [3]
  CC50: > 100 µM
SK-OV-3
  GI50: 11.9 µM
SK-OV-3; [3]
  CC50: 49.9 µM
786-0
  GI50: 6.15 µM
  LC50: 46.2 µM
A498
  GI50: 13.9 µM
A498; [3]
  CC50: 53.1 µM
ACHN
  GI50: 11.8 µM
ACHN; [3]
  CC50: 59 µM
CAKI-1
  GI50: 68.1 µM
CAKI-1; [3]
  CC50: > 100 µM
RXF 393
  GI50: 2.77 µM
RXF 393; [3]
  CC50: 53.7 µM
SN12C
  GI50: 6.07 µM
SN12C; [3]
  CC50: 76.3 µM
TK-10
  GI50: 6.84 µM
TK-10; [3]
  CC50: > 100 µM
UO-31
  GI50: 7.95 µM
UO-31; [3]
  CC50: > 100 µM
PC-3
  GI50: 10.4 µM
PC-3; [3]
  CC50: 48.1 µM
DU-145
  GI50: 82.1 µM
DU-145; [3]
  CC50: 68.8 µM
MCF7
  GI50: 2.25 µM
MCF7; [3]
  CC50: 48.1 µM
MDA-MB-231
  GI50: 4.07 µM
  LC50: 46.7 µM
[2]
  GI50: 3.97 µM
  LC50: > 100 µM
BT-549
  GI50: 2.05 µM
BT-549; [3]
  CC50: > 100 µM
T47D
  GI50: 1.68 µM
T47D; [3]
  CC50: 13.1 µM
MDA-MB-468
  GI50: 1.69 µM
  LC50: 6.9 µM
HOP-92
  GI50: 2.98 µM
HOP-92; [3]
  CC50: 44.5 µM
SF-268
  GI50: 5.38 µM
SF-268; [3]
  CC50: 59.8 µM
SF-295
  GI50: 4.96 µM
SF-295; [3]
  CC50: > 100 µM

Source: ChEMBL document CHEMBL1153240, “Microwave assisted synthesis and in vitro cytotoxicities of substituted (Z)-2-amino-5-(1-benzyl-1H-indol-3-yl)methylene-1-methyl-1H-imidazol-4(5H)-ones against human tumor cell lines” (2010)
